Experimental data as given in ChEMBL document CHEMBL1275461, “Early bactericidal activity and pharmacokinetics of the diarylquinoline TMC207 in treatment of pulmonary tuberculosis” (Antimicrob Agents Chemother, 2008).

Experiments:
[1] = test system: Homo sapiens; test: Toxicity in pulmonary tuberculosis patient assessed as hemoptysis at 300 mg/kg, po once daily; type: organism-based; design: dose 300 mg/kg, route oral; details: in vivo
[2] = test system: Homo sapiens; test: Cardiotoxicity in pulmonary tuberculosis patient assessed as increase in QT interval at 300 mg/kg, po once daily for 7 days; type: toxicity, organism-based; design: dose 300 mg/kg, route oral; details: in vivo, 168 h
[3] = test system: Mycobacterium tuberculosis; test: Bactericidal activity against Mycobacterium tuberculosis in pulmonary tuberculosis patient assessed as reduction in sputum bacterial count at 300 […], po once daily measured after 1 day; type: functional
Procedure, shortened: (§1)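 Hospitalized treatment-naïve smear-positive patients took oral doses once daily, observed, after breakfast. Sputum was pooled over 16 h overnight at baseline, after each of the 7 dosing days, and on the night after the first standard-therapy dose. Sputum was stirred, digested with dithiothreitol for 20 min at room temperature, and diluted 10-fold. Dilutions were plated in quadruplicate on selective 7H11 agar and counted after 3-4 weeks at 37°C at 20-200 colonies. The read-out was change in log10 CFU/ml from baseline, with a count of 0 set to log 0.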

[4] = test system: Mycobacterium tuberculosis; test: Bactericidal activity against Mycobacterium tuberculosis in pulmonary tuberculosis patient assessed as reduction in sputum bacterial count at 300 […], po once daily measured after 2 days; type: functional; procedure, shortened: as §1
[5] = test system: Mycobacterium tuberculosis; test: Bactericidal activity against Mycobacterium tuberculosis in pulmonary tuberculosis patient assessed as reduction in sputum bacterial count at 300 […], po once daily measured after 3 days; type: functional; procedure, shortened: as §1
[6] = test system: Mycobacterium tuberculosis; test: Bactericidal activity against Mycobacterium tuberculosis in pulmonary tuberculosis patient assessed as reduction in sputum bacterial count at 300 mg/kg, po once daily measured after 4 days; type: functional; procedure, shortened: as §1
[7] = test system: Mycobacterium tuberculosis; test: Bactericidal activity against Mycobacterium tuberculosis in pulmonary tuberculosis patient assessed as reduction in sputum bacterial count at 300 mg/kg, po once daily measured after 5 days; type: functional; procedure, shortened: as §1
[8] = test system: Mycobacterium tuberculosis; test: Bactericidal activity against Mycobacterium tuberculosis in pulmonary tuberculosis patient assessed as reduction in sputum bacterial count at 300 mg/kg, po once daily measured after 6 days; type: functional; procedure, shortened: as §1
[9] = test system: Mycobacterium tuberculosis; test: Bactericidal activity against Mycobacterium tuberculosis in pulmonary tuberculosis patient assessed as reduction in sputum bacterial count at 300 mg/kg, po once daily measured after 7 days; type: functional; procedure, shortened: as §1
[10] = test system: Mycobacterium tuberculosis; test: Bactericidal activity against Mycobacterium tuberculosis in pulmonary tuberculosis patient assessed as reduction in sputum bacterial count at 300 mg/kg, po once daily measured on day 8 after starting standard TB therapy; type: functional; procedure, shortened: as §1
[11] = test system: Homo sapiens; test: Cardiotoxicity in pulmonary tuberculosis patient assessed as increase in QT interval at 600 mg/kg, po once daily for 7 days; type: toxicity, organism-based; design: dose 600 mg/kg, route oral; details: in vivo, 168 h
[12] = test system: Mycobacterium tuberculosis; test: Bactericidal activity against Mycobacterium tuberculosis in pulmonary tuberculosis patient assessed as reduction in sputum bacterial count at 600 […], po once daily measured after 1 day; type: functional; procedure, shortened: as §1
[13] = test system: Mycobacterium tuberculosis; test: Bactericidal activity against Mycobacterium tuberculosis in pulmonary tuberculosis patient assessed as reduction in sputum bacterial count at 600 mg/kg, po once daily measured after 2 days; type: functional; procedure, shortened: as §1
[14] = test system: Mycobacterium tuberculosis; test: Bactericidal activity against Mycobacterium tuberculosis in pulmonary tuberculosis patient assessed as reduction in sputum bacterial count at 600 mg/kg, po once daily measured after 3 days; type: functional; procedure, shortened: as §1
[15] = test system: Mycobacterium tuberculosis; test: Bactericidal activity against Mycobacterium tuberculosis in pulmonary tuberculosis patient assessed as reduction in sputum bacterial count at 600 mg/kg, po once daily measured after 4 days; type: functional; procedure, shortened: as §1
[16] = test system: Mycobacterium tuberculosis; test: Bactericidal activity against Mycobacterium tuberculosis in pulmonary tuberculosis patient assessed as reduction in sputum bacterial count at 600 mg/kg, po once daily measured after 6 days; type: functional; procedure, shortened: as §1
[17] = test system: Mycobacterium tuberculosis; test: Bactericidal activity against Mycobacterium tuberculosis in pulmonary tuberculosis patient assessed as reduction in sputum bacterial count at 600 mg/kg, po once daily measured after 7 days; type: functional; procedure, shortened: as §1
[18] = test system: Mycobacterium tuberculosis; test: Bactericidal activity against Mycobacterium tuberculosis in pulmonary tuberculosis patient assessed as reduction in sputum bacterial count at 600 mg/kg, po once daily measured on day 8 after starting standard TB therapy; type: functional; procedure, shortened: as §1

Structure (SMILES)	Activity [1]	Time [2]	log10CFU/ml [3]	log10CFU/ml [4]	log10CFU/ml [5]	log10CFU/ml [6]	log10CFU/ml [7]	log10CFU/ml [8]	log10CFU/ml [9]	log10CFU/ml [10]	Time [11]	log10CFU/ml [12]	log10CFU/ml [13]	log10CFU/ml [14]	log10CFU/ml [15]	log10CFU/ml [16]	log10CFU/ml [17]	log10CFU/ml [18]
NNC(=O)c1ccncc1 [ISONIAZID]	13.3%	20.2 ms	-0.43	-0.57	-1.34	-1.32	-1.41	-1.68	-1.88	-1.94								
CO[C@H]1/C=C/O[C@@]2(C)Oc3c(C)c(O)c4c(O)c(c(/C=N/N5CCN(C)CC5)c(O)c4c3C2=O)NC(=O)/C(C)=C\C=C\[C@H](C)[C@H](O)[C@@H](C)[C@@H](O)[C@@H](C)[C@H](OC(C)=O)[C@@H]1C [RIFAMPIN]											13 ms	-0.28	-0.88	-0.89	-1.17	-1.55	-1.7	-1.82
